Where two headings read alike, the source gives them in different places.
Experiments:
[1] = test system: P. falciparum (3D7 strain); experiment: Antiplasmodial activity, LDH assay; format: cell-based
[2] = test system: Trypanosoma cruzi (Tulahuen strain transfected with the β-galactosidase gene); experiment: Antitrypanosomal activity on intracellular amastigotes, β-galactosidase readout; format: cell-based; conditions: read-out: Trypanosomal CE50; intracellular amastigotes in U-937 cells, 72 h
[3] = test system: intracellular amastigotes of L. panamensis (MHOM/CO/87/UA140-EGFP strain); experiment: Antileishmanial activity on intracellular amastigotes, flow cytometry; format: cell-based
Outline: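 U-937 cells (3 × 10^5 cells/mL, RPMI-1640, 0.1 μg/mL PMA) infected with stationary-phase EGFP-transfected promastigotes at 15:1 for 3 h at 34 °C, then washed. After 24 h, test compound was added at 50, 12.5, 3.125 and 0.78 μg/mL for 72 h at 37 °C, 5% CO2. Amphotericin B served as positive control. Detached cells were read by flow cytometry (488/525 nm, 10,000 events). EC50 was by probit from MFI relative to untreated wells. Triplicates, ≥2 independent experiments.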

[4] = test system: human monocytes (U-937 ATCC CRL-1593.2); experiment: Cytotoxic activity, MTT assay on U-937 cells; format: cell-based; conditions: 72 h
Outline: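 Exponential-phase cells at 1 × 10^5 cells/mL in RPMI-1640 with 10% FBS. Test compound (200, 50, 12.5, 3.125 μg/mL) was added in PBS with 0.5% DMSO for 72 h at 37 °C, 5% CO2. MTT was then added for 3 h, the reaction stopped with isopropanol/SDS, and absorbance read at 570 nm. Viability was taken relative to untreated cells, with blank subtraction. LC50 was by probit linear regression. Triplicates, ≥2 independent experiments.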

[5] = Electrochemical measurements; format: physicochemical; conditions: cyclical cathodic and anodic currents, low potential range, ACN, TBAB 0.1 M
Outline: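 Cyclic voltammetry used a glassy carbon working electrode, Ag/AgCl reference and platinum counter electrode, in acetonitrile with 0.1 M TBAB as supporting electrolyte. The scan ran from −1.5 to 2.5 V at 150 mV/s. p-Quinone was run under the same conditions as experimental control.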

[6] = read-out: Plasmodial CE50, 3D7 strain, 72 h
[7] = read-out: Leishmanial CE50, intracellular amastigotes in U-937 cells, 72 h
[8] = Plasmodium falciparum, 3D7, 72 h, read-out: Plasmodial CE50, 3D7 strain, 72 h
[9] = Leishmania panamensis, U-937, 72 h, read-out: Leishmanial CE50
[10] = Leishmania panamensis, read-out: Antileishmanial activity

## 3-(4-Chlorobenzyl)-4H-thiochromen-4-one 1,1-dioxide [Compound 14c]
[1]; [6]
  EC50: 46.7 µM
[2]
  EC50: 129 µM
[3]; read-out: Antileishmanial activity, Table 2, own compounds, repeats Table 1
  EC50: 18.2 µM
[3]; [7]
  EC50: 18.2 µM
[4]
  Cytotoxicity CL50: 20.81 µM

## 6-Phenyl-4H-thiochromen-4-one 1,1-dioxide [Compound 21d]
[1]; [6]
  EC50: 75.4 µM
[2]
  EC50: 260 µM
[3]; [7]
  EC50: 691 µM
[4]
  Cytotoxicity CL50: 276.03 µM

## 6-Phenyl-4H-thiochromen-4-one 1,1-dioxide [Compound 21e]
[1]; [6]
  EC50: 61.4 µM
[2]
  EC50: 735 µM
[3]; [7]
  EC50: 74 µM
[4]
  Cytotoxicity CL50: 254.35 µM

## O=C1C=CS(=O)(=O)c2ccccc21 [Compound 6a, 4H-Thiochromen-4-one 1,1-dioxide]
[5]
  electrochemical behavior: unexpected capacitive behavior
[1]; [8]
  EC50: 717 µM
[3]; [9]
  EC50: 137 µM

## O=C1C=CS(=O)(=O)c2ccc(F)cc21 [Compound 6b, 6-Fluoro-4H-thiochromen-4-one 1,1-dioxide]
[1]; [8]
  EC50: 111 µM
[4]
  Cytotoxicity CL50: 274.83 µM

## O=C1C=CS(=O)(=O)c2ccc(Cl)cc21 [Compound 6c, 6-Chloro-4H-thiochromen-4-one 1,1-dioxide]
[1]; [8]
  EC50: 89.9 µM
[4]
  Cytotoxicity CL50: 215.05 µM

## O=C1C=CS(=O)(=O)c2ccc(Br)cc21 [Compound 6d, 6-Bromo-4H-thiochromen-4-one 1,1-dioxide]
[1]; [8]
  EC50: 71.2 µM
[3]; [9]
  EC50: 106 µM

## O=C1C=CS(=O)(=O)c2cc(Br)ccc21 [Compound 6e, 7-Bromo-4H-thiochromen-4-one 1,1-dioxide]
[1]; [8]
  EC50: 76.3 µM
[4]
  Cytotoxicity CL50: 252.48 µM

## O=C1C=CS(=O)(=O)c2c(Br)cccc21 [Compound 6f, 8-Bromo-4H-thiochromen-4-one 1,1-dioxide]
[1]; [8]
  EC50: 82.8 µM
[3]; [9]
  EC50: 149 µM
[4]
  Cytotoxicity CL50: 318.45 µM

## CC1=CC(=O)c2ccccc2S1(=O)=O [Compound 11a, 2-Methyl-4H-thiochromen-4-one 1,1 dioxide]
[1]; [8]
  EC50: 140 µM
[3]; [9]
  EC50: 35.6 µM
[4]
  Cytotoxicity CL50: 59.12 µM

## O=C1C(Cc2ccccc2Cl)=CS(=O)(=O)c2ccccc21 [Compound 14a, 3-(2-Chlorobenzyl)-4H-thiochromen-4-one 1,1-dioxide]
[1]; [8]
  EC50: 71.2 µM
[3]; [9]
  EC50: 289 µM
[4]
  Cytotoxicity CL50: 83.61 µM

## O=C1C(Cc2ccc(Cl)cc2)=CS(=O)(=O)c2ccccc21 [Compound 14b, 3-(4-Chlorobenzyl)-4H-thiochromen-4-one 1,1-dioxide]
[1]; [8]
  EC50: 50.6 µM
[3]; [9]
  EC50: 63.6 µM
[3]; [10]
  EC50: 63.6 µM

## O=C1C(Cc2ccco2)=CS(=O)(=O)c2ccccc21 [Compound 17a, 3-(Furan-2-yl-methyl)-4H-thiochromen-4-one 1,1-dioxide]
[1]; [8]
  EC50: 70.2 µM
[3]; [9]
  EC50: 72.9 µM
[3]; [10]
  EC50: 72.9 µM

## O=C1C(Cc2cccs2)=CS(=O)(=O)c2ccccc21 [Compound 17b, 3-(Thiophen-2-yl-methyl)-4H-thiochromen-4-one 1,1-dioxide]
[1]; [8]
  EC50: 99.3 µM
[3]; [9]
  EC50: 16.5 µM
[3]; [10]
  EC50: 16.5 µM
[4]
  Cytotoxicity CL50: 12.70 µM

## O=C1C=CS(=O)(=O)c2ccc(-c3cc(C(F)(F)F)cc(C(F)(F)F)c3)cc21 [Compound 21a, 6-(3,5-Bis(trifluoromethyl)phenyl) 4 H-thiochromen-4-one 1,1-dioxide]
[1]; [8]
  EC50: 71.2 µM
[3]; [9]
  EC50: 289 µM
[4]
  Cytotoxicity CL50: 83.61 µM

## O=C1C=CS(=O)(=O)c2cc(-c3cc(C(F)(F)F)cc(C(F)(F)F)c3)ccc21 [Compound 21b, 7-(3,5-Bis(trifluoromethyl)phenyl)-4H-thiochromen-4-one 1,1-dioxide]
[1]; [8]
  EC50: 98.1 µM
[3]; [9]
  EC50: 102 µM
[4]
  Cytotoxicity CL50: 49.16 µM

## O=C1C=CS(=O)(=O)c2c1cccc2-c1cc(C(F)(F)F)cc(C(F)(F)F)c1 [Compound 21c, 8-(3,5-Bis(trifluoromethyl)phenyl)-4H-thiochromen-4-one 1,1-dioxide]
[1]; [8]
  EC50: 71.4 µM
[3]; [9]
  EC50: 9.3 µM
[3]; [10]
  EC50: 9.3 µM
[4]
  Cytotoxicity CL50: 23.20 µM
